According to ChEMBL document CHEMBL1137240, “Conjugation of adenosine and hexa-(D-arginine) leads to a nanomolar bisubstrate-analog inhibitor of basophilic protein kinases” (J Med Chem, 2006):

Tests used:
[1] = molecular target: AMP-activated protein kinase, AMPK (Homo sapiens) (UniProt P54646+O43741+P54619+Q9UGJ0+Q9Y478+Q13131+Q9UGI9); assay: Percent residual activity, relative to control, of AMPK at 1 uM concentration of inhibitor in presence of 50 uM ATP; assay type: protein-complex assay
In short: (§1)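 It is expressed as percent of activity in control incubations without inhibitor, as the mean of duplicate determinations. The protocol follows earlier published panel methods.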

[2] = molecular target: Ribosomal protein S6 kinase alpha-1 (Homo sapiens) (UniProt Q15418); assay: Percent residual activity, relative to control, of MAPKAP-K1a/Rsk1 at 1 uM concentration of inhibitor in presence of 50 uM ATP; in short: as §1
[3] = molecular target: RAC-beta serine/threonine-protein kinase (Homo sapiens) (UniProt P31751); assay: Percent residual activity, relative to control, of PKB beta at 1uM concentration of inhibitor in presence of 50uM ATP; in short: as §1
[4] = molecular target: MAP kinase-interacting serine/threonine-protein kinase 1 (Homo sapiens) (UniProt Q9BUB5); assay: Percent residual activity, relative to control, of MNK1 at 1 uM concentration of inhibitor in presence of 50 uM ATP; in short: as §1
[5] = molecular target: Mitogen-activated protein kinase 13 (Homo sapiens) (UniProt O15264); assay: Percent residual activity, relative to control, of SAPK4/p38 delta at 1 uM concentration of inhibitor in presence of 5 uM ATP; in short: as §1
Sequence of Mitogen-activated protein kinase 13 (Homo sapiens) (O15264 whole entry): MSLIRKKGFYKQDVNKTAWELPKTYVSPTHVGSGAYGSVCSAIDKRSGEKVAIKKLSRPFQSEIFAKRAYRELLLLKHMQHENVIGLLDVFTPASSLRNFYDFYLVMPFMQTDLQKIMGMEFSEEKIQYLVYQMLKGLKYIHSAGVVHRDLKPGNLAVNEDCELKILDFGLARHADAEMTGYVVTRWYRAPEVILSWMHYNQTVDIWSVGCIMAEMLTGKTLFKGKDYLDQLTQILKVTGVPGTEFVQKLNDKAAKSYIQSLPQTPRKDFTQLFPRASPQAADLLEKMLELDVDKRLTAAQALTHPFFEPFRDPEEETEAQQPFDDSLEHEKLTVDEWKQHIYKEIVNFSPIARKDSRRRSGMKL

[6] = molecular target: 3-phosphoinositide-dependent protein kinase 1 (Homo sapiens) (UniProt O15530); assay: Percent residual activity, relative to control, of PDK1 at 1 uM concentration of inhibitor in presence of 20 uM ATP; in short: as §1
[7] = molecular target: Serine/threonine-protein kinase pim-2 (Homo sapiens) (UniProt Q9P1W9); assay: Percent residual activity, relative to control, of PIM2 at 1uM concentration of inhibitor in presence of 5uM ATP; in short: as §1
[8] = molecular target: Serine/threonine-protein kinase Chk2 (Homo sapiens) (UniProt O96017); assay: Percent residual activity, relative to control, of CHK2 at 1uM concentration of inhibitor in presence of 20uM ATP; in short: as §1
[9] = molecular target: Serine/threonine-protein kinase Chk1 (Homo sapiens) (UniProt O14757); assay: Percent residual activity, relative to control, of CHK1 at 1 uM concentration of inhibitor in presence of 20 uM ATP; in short: as §1
[10] = molecular target: Inhibitor of nuclear factor kappa-B kinase subunit beta (Homo sapiens) (UniProt O14920); assay: Percent residual activity, relative to control, of IKK beta at 1 uM concentration of inhibitor in presence of 5 uM ATP
In short: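 Kinase panel assay run at an ATP concentration close to the kinase's Km. Inhibitor tested at 1 µM. Activity expressed as percent residual relative to control incubations without inhibitor, as the mean of duplicate determinations.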

[11] = molecular target: Serine/threonine-protein kinase Nek6 (Homo sapiens) (UniProt Q9HC98); assay: Percent residual activity, relative to control, of NEK6 at 1 uM concentration of inhibitor in presence of 50 uM ATP; in short: as §1
Sequence of Serine/threonine-protein kinase Nek6 (Homo sapiens) (Q9HC98 whole entry): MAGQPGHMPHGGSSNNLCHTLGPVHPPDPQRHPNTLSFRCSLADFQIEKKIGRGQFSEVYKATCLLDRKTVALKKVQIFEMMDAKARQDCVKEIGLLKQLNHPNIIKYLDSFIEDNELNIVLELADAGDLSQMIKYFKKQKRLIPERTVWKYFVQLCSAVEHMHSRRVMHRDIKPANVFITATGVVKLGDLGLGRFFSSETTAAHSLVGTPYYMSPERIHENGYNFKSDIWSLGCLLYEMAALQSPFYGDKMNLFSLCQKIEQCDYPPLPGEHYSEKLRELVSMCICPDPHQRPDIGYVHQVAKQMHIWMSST

[12] = molecular target: Ribosomal protein S6 kinase (P70S6K) (Homo sapiens) (UniProt Q9UBS0+P23443); assay: Percent residual activity, relative to control, of P70S6K at 1 uM concentration of inhibitor in presence of 20 uM ATP; assay type: protein-complex assay; in short: as §1
[13] = molecular target: Myosin light chain kinase, smooth muscle (Homo sapiens) (UniProt Q15746); assay: Percent residual activity, relative to control, of smMLCK at 1uM concentration of inhibitor in presence of 50uM ATP
Sequence of Myosin light chain kinase, smooth muscle (Homo sapiens) (Q15746 whole entry): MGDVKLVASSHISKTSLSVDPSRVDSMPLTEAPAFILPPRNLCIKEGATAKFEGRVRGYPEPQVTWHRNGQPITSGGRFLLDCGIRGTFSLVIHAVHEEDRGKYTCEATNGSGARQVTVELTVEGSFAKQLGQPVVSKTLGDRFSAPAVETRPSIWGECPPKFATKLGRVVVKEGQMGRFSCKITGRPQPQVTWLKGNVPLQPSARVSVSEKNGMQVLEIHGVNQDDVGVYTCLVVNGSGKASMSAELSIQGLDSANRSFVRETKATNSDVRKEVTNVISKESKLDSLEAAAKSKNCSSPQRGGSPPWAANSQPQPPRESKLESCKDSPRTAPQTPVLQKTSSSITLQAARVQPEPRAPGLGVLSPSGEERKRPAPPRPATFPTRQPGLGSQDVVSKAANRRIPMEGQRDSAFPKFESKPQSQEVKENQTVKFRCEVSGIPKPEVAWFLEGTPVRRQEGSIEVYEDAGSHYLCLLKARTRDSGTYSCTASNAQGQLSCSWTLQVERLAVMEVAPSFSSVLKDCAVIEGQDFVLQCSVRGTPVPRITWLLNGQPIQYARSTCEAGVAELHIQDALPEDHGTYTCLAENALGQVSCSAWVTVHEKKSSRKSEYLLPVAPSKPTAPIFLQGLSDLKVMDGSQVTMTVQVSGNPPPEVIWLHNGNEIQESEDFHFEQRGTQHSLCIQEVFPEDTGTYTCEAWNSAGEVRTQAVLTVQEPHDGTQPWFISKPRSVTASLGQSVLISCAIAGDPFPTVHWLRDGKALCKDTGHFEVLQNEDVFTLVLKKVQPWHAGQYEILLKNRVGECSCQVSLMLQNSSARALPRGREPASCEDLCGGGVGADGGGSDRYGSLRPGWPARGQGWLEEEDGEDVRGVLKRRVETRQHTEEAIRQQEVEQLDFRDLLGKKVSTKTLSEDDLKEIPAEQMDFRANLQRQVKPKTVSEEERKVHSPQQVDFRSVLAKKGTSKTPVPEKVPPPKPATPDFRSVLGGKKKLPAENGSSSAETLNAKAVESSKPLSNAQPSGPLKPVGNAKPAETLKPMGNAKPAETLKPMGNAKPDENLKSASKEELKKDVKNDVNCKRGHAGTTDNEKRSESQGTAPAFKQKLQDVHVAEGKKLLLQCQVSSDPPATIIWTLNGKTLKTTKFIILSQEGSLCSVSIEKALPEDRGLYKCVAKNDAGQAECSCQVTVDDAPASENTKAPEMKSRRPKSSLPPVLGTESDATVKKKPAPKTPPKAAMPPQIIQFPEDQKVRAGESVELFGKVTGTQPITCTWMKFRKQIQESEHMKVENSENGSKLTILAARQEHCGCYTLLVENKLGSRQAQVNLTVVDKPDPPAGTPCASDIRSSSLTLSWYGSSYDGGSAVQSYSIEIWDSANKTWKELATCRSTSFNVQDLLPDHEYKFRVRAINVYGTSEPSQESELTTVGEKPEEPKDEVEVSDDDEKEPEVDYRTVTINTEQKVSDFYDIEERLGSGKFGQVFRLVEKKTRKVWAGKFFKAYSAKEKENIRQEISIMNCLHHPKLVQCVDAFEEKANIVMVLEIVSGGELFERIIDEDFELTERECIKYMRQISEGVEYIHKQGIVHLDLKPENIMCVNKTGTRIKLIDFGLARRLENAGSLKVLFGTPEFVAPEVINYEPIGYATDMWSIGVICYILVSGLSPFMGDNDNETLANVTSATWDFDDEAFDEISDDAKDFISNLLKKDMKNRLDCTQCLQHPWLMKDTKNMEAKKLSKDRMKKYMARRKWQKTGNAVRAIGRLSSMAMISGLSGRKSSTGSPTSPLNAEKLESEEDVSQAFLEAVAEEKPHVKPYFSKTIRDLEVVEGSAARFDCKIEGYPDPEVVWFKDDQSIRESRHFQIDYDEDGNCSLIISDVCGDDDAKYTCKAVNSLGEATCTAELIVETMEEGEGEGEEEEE
In short: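 Methods followed an earlier description. Activity is given as percent residual activity relative to control incubations with the inhibitor omitted. Values are means of duplicate determinations.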

[14] = molecular target: Cyclin-dependent kinase 2/cyclin A (Homo sapiens) (UniProt P24941+P20248+P78396); assay: Percent residual activity, relative to control, of CDK2 (with cyclin A) at 1 uM concentration of inhibitor in presence of 20 uM ATP; assay type: protein-complex assay; in short: as §1
[15] = molecular target: Eukaryotic elongation factor 2 kinase (Homo sapiens) (UniProt O00418); assay: Percent residual activity, relative to control, of EF2K at 1 uM concentration of inhibitor in presence of 5 uM ATP; in short: as §1
[16] = molecular target: c-Jun N-terminal kinase, JNK (Homo sapiens) (UniProt P45983+P53779+P45984); assay: Percent residual activity, relative to control, of JNK/SAPK1c at 1 uM concentration of inhibitor in presence of 20 uM ATP; assay type: protein assay; in short: as §1
[17] = molecular target: Glycogen synthase kinase-3 beta (Homo sapiens) (UniProt P49841); assay: Percent residual activity, relative to control, of GSK3 beta at 1uM concentration of inhibitor in presence of 5uM ATP; in short: as §1
Sequence of Glycogen synthase kinase-3 beta (Homo sapiens) (P49841 whole entry, looked up): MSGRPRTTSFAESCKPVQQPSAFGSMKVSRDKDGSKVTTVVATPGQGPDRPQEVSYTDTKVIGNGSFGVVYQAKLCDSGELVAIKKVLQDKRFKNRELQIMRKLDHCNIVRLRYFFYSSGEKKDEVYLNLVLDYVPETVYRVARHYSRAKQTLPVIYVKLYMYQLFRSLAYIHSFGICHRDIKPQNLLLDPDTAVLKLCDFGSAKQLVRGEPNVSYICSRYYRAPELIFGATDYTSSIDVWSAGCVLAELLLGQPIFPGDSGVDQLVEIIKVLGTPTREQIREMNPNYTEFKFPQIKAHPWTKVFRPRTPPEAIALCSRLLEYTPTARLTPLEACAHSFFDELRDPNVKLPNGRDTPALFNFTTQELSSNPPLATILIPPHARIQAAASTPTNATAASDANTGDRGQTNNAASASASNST

[18] = molecular target: Tyrosine-protein kinase Lck (Homo sapiens) (UniProt P06239); assay: Percent residual activity, relative to control, of Lck at 1uM concentration of inhibitor in presence of 50uM ATP; in short: as §1
Sequence of Tyrosine-protein kinase Lck (Homo sapiens) (P06239 2-509 limits assumed): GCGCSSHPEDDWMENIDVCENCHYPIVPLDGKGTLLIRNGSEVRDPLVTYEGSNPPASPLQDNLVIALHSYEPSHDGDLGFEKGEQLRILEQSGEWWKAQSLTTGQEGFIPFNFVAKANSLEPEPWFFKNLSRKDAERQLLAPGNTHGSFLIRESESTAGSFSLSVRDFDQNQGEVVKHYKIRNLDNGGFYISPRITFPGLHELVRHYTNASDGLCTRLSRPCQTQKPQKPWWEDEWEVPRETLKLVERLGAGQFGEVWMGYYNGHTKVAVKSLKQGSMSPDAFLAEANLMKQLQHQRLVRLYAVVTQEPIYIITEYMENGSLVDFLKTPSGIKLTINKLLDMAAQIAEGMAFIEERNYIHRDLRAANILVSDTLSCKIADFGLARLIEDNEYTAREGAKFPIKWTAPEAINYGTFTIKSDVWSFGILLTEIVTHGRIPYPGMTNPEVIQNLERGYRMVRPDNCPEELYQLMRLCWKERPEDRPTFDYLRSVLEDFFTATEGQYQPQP

[19] = molecular target: Serine/threonine-protein kinase 3 (Homo sapiens) (UniProt Q13188); assay: Percent residual activity, relative to control, of MST2 at 1 uM concentration of inhibitor in presence of 20 uM ATP; in short: as §1
[20] = molecular target: Aurora kinase B (Homo sapiens) (UniProt Q96GD4); assay: Percent residual activity, relative to control, of Aurora-B at 1 uM concentration of inhibitor in presence of 20 uM ATP; in short: as §1
Sequence of Aurora kinase B (Homo sapiens) (Q96GD4 whole entry): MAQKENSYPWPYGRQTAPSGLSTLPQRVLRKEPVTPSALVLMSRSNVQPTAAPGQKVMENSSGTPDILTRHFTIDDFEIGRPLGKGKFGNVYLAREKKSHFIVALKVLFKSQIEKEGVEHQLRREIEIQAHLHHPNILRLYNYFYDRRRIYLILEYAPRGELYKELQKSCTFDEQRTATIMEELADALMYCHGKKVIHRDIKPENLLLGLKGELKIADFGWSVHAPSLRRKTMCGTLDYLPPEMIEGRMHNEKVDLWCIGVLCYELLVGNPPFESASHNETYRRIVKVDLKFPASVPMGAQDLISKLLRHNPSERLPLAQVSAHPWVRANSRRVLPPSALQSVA

[21] = molecular target: MAP kinase-activated protein kinase 5 (Homo sapiens) (UniProt Q8IW41); assay: Percent residual activity, relative to control, of PRAK at 1uM concentration of inhibitor in presence of 20uM ATP; in short: as §1
Sequence of MAP kinase-activated protein kinase 5 (Homo sapiens) (Q8IW41 whole entry): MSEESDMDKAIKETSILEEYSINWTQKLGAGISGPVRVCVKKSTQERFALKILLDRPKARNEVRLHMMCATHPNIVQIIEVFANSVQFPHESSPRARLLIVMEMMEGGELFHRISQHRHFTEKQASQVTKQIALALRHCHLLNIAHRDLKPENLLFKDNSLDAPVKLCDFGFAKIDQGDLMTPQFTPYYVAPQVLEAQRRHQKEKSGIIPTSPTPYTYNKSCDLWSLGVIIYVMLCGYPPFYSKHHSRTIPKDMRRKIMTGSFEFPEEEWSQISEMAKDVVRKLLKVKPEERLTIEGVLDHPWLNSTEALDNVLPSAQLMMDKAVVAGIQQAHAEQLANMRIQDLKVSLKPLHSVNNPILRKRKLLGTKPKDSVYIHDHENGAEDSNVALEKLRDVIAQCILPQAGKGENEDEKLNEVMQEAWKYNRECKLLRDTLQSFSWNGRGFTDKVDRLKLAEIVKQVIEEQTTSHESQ

[22] = molecular target: Casein kinase II (Homo sapiens) (UniProt P67870+P68400+P19784); assay: Percent residual activity, relative to control, of CK2 at 1 uM concentration of inhibitor in presence of 5 uM ATP; assay type: protein-complex assay; in short: as §1
[23] = molecular target: Serine/threonine-protein kinase Sgk1 (Homo sapiens) (UniProt O00141); assay: Percent residual activity, relative to control, of SGK at 1 uM concentration of inhibitor in presence of 20 uM ATP; in short: as §1
Sequence of Serine/threonine-protein kinase Sgk1 (Homo sapiens) (O00141 whole entry): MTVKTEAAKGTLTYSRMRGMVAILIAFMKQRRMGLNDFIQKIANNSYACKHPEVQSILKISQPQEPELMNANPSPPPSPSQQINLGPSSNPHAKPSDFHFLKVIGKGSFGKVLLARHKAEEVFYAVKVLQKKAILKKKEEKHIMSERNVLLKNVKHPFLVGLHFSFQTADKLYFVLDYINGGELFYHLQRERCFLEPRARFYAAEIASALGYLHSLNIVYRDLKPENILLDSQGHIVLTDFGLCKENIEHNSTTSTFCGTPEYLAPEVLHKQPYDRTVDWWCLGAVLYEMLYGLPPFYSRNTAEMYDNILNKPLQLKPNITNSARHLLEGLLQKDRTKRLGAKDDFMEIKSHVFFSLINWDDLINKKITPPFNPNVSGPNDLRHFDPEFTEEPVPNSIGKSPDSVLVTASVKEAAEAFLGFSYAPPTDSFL

[24] = molecular target: MAP kinase-activated protein kinase 2 (Homo sapiens) (UniProt P49137); assay: Percent residual activity, relative to control, of MAPKAP-K2 at 1 uM concentration of inhibitor in presence of 20 uM ATP; in short: as §1
[25] = molecular target: Dual specificity tyrosine-phosphorylation-regulated kinase 1A (Homo sapiens) (UniProt Q13627); assay: Percent residual activity, relative to control, of DYRK1a at 1 uM concentration of inhibitor in presence of 50 uM ATP; in short: as §1

`N=C(N)NCCC[C@@H](NC(=O)[C@@H](CCCNC(=N)N)NC(=O)[C@@H](CCCNC(=N)N)NC(=O)[C@@H](CCCNC(=N)N)NC(=O)[C@@H](CCCNC(=N)N)NC(=O)[C@@H](CCCNC(=N)N)NC(=O)CCCCCNC(=O)[C@H]1O[C@@H](n2cnc3c(N)ncnc32)[C@H](O)[C@@H]1O)C(N)=O` was tested, and the Activity [1] was 48%, the Activity [2] was 28% and the Activity [3] was 3%. The Activity [4] was 102%, the Activity [5] was 107% and the Activity [6] was 62%. For the same molecule, the Activity [7] was 38%, the Activity [8] was 14% and the Activity [9] was 16%. It also gave an Activity [10] of 94%, an Activity [11] of 94% and an Activity [12] of 7%. It also gave an Activity [13] of 72%, an Activity [14] of 88% and an Activity [15] of 92%. For the same molecule, the Activity [16] was 70%, the Activity [17] was 56% and the Activity [18] was 70%. The Activity [19] was 77%, the Activity [20] was 103% and the Activity [21] was 89%. The Activity [22] was 104%, the Activity [23] was 16% and the Activity [24] was 85%. The Activity [25] was 72%.
